Data published in ChEMBL document CHEMBL4020757, “Lathyrol and epoxylathyrol derivatives: Modulation of Cdr1p and Mdr1p drug-efflux transporters of Candida albicans in Saccharomyces cerevisiae model” (Bioorg Med Chem, 2017).
Values after ≈ are worked out from the molar mass of the structure shown.

Tests used:
Candida albicans [1] = experiment: Inhibition of Candida albicans CDR1 expressed in Saccharomyces cerevisiae AD assessed as potentiation of fluconazole-induced antifungal activity against Saccharomyces cerevisiae AD by checkerboard method
How it was run: (§1)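 Checkerboard per CLSI in AD1-8u⁻ control, AD-CDR1 or AD-MDR1 cells (10⁴ cells) grown 48 h at 30 °C. Fluconazole 4-209 μM crossed with compound 0.25-400 μM. Growth read by optical density. FIC of each agent is its MIC in combination divided by its MIC alone. FICI is the sum of the fluconazole and compound FICs, with values below 0.5 taken as synergy.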

Saccharomyces cerevisiae [2] = experiment: Resistance index, ratio of MIC80 for Saccharomyces cerevisiae AD over-expressing Candida albicans CDR1 to MIC80 for Saccharomyces cerevisiae AD1-8u(-); assay type: functional
How it was run: (§2)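 Yeast (10⁴ cells) grown in YEPD at 30 °C for 48 h with inhibitors at 0.25-400 μM (DMSO stocks); growth read by optical density, inhibitor-free growth set as 100%. MIC80 = concentration giving 80% growth inhibition. RI = MIC80 in AD-CDR1 or AD-MDR1 divided by MIC80 in control AD1-8u⁻. Means ± SD, duplicate samples, at least three independent experiments.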

Candida albicans [3] = experiment: Inhibition of Candida albicans MDR1 expressed in Saccharomyces cerevisiae AD assessed as reduction in nile red dye efflux at 70 uM after 30 mins by flow cytometry relative to control
How it was run: (§3)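 AD-CDR1 or AD-MDR1 cells grown in YEPD at 30 °C with shaking from OD600 0.1 to 0.25, then resuspended as a 5% suspension in 1:2 YEPD:water. Nile Red (final 7 μM) added with or without compound at 70 μM, 30 min at 30 °C. Cells washed twice and 10,000 cells analysed by flow cytometry. Efflux rate expressed relative to untreated control cells. Means ± SD, three independent experiments.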

Candida albicans [4] = experiment: Inhibition of Candida albicans CDR1 expressed in Saccharomyces cerevisiae AD assessed as ratio of compound MIC80 in combinantion with fluconazole to compound alone MIC80 for Saccharomyces cerevisiae AD by checkerboard method
How it was run: (§4)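 Checkerboard per CLSI with 10⁴ cells of AD-CDR1, AD-MDR1 or AD1-8u⁻, grown 48 h at 30 °C. Fluconazole 4-209 μM crossed with compound 0.25-400 μM, growth read by optical density. Compound FIC is the compound MIC in combination with fluconazole divided by its MIC alone.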

Candida albicans [5] = experiment: Inhibition of Candida albicans CDR1 expressed in Saccharomyces cerevisiae AD assessed as reduction in nile red dye efflux at 70 uM after 30 mins by flow cytometry relative to control; how it was run: as §3
Candida albicans [6] = experiment: Inhibition of Candida albicans MDR1 expressed in Saccharomyces cerevisiae AD assessed as potentiation of fluconazole-induced antifungal activity against Saccharomyces cerevisiae AD by checkerboard method; how it was run: as §1
Saccharomyces cerevisiae [7] = experiment: Antifungal activity against Saccharomyces cerevisiae AD over-expressing Candida albicans CDR1 after 48 hrs; assay type: functional; how it was run: as §2
Saccharomyces cerevisiae [8] = experiment: Potentiation of fluconazole-induced antifungal activity against Saccharomyces cerevisiae AD1-8u(-) by checkerboard method; assay type: functional; how it was run: as §1
[9] = Lipophilicity, log P of the compound; assay type: physicochemical; details: octanol/water
Saccharomyces cerevisiae [10] = experiment: Resistance index, ratio of MIC80 for Saccharomyces cerevisiae AD over-expressing Candida albicans MDR1 to MIC80 for Saccharomyces cerevisiae AD1-8u(-); assay type: functional; how it was run: as §2
Saccharomyces cerevisiae [11] = experiment: Antifungal activity against Saccharomyces cerevisiae AD over-expressing Candida albicans MDR1 after 48 hrs; assay type: functional; how it was run: as §2
Saccharomyces cerevisiae [12] = experiment: Synergistic antifungal activity against Saccharomyces cerevisiae AD1-8u(-) assessed as ratio of compound MIC80 in combinantion with fluconazole to compound alone MIC80 by checkerboard method; assay type: functional; how it was run: as §4
Candida albicans [13] = experiment: Inhibition of Candida albicans MDR1 expressed in Saccharomyces cerevisiae AD assessed as ratio of compound MIC80 in combinantion with fluconazole to compound alone MIC80 for Saccharomyces cerevisiae AD by checkerboard method; how it was run: as §4
Saccharomyces cerevisiae [14] = experiment: Antifungal activity against Saccharomyces cerevisiae AD1-8u(-) after 48 hrs; assay type: functional
How it was run: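 S. cerevisiae AD1-8u⁻ control strain revived from glycerol stock on YEPD plates and grown in YEPD at 30 °C. 10⁴ cells exposed to compound at 0.25-400 μM for 48 h at 30 °C. Growth read as optical density, with no-inhibitor growth as 100%. MIC80 is the concentration giving 80% growth inhibition. Means ± SD of duplicates from at least three independent experiments.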

| SMILES | fractional inhibitory concentration index (FICI) (Candida albicans [1]) | Ratio (Saccharomyces cerevisiae [2]) | inhibition (Candida albicans [3]) | Ratio (Candida albicans [4]) | inhibition (Candida albicans [5]) | fractional inhibitory concentration index (FICI) (Candida albicans [6]) | MIC80 (Saccharomyces cerevisiae [7]) | fractional inhibitory concentration index (FICI) (Saccharomyces cerevisiae [8]) | logP [9] | Ratio (Saccharomyces cerevisiae [10]) | MIC80 (Saccharomyces cerevisiae [11]) | Ratio (Saccharomyces cerevisiae [12]) | Ratio (Candida albicans [13]) | MIC80 (Saccharomyces cerevisiae [14]) |
| --- | --- | --- | --- | --- | --- | --- | --- | --- | --- | --- | --- | --- | --- | --- |
| CCCCC(CC)C(=O)O[C@@H]1[C@@H]2[C@@H](OC(=O)C(CC)CCCC)[C@]3(CC[C@H]4[C@@H](/C=C(\C)C(=O)[C@@]2(O)C[C@@H]1C)C4(C)C)CO3 (some centres not stated) | 1.4 | 0.96 | 20% | 1 | 30% | 1.3 | 799 µM (≈ 482 µg/mL) | 2 | 6.45 | 0.96 | 800 µM (≈ 482 µg/mL) | 1 | 1 | 830 µM (≈ 500 µg/mL) |
| C/C1=C\[C@@H]2[C@H](CC[C@]3(CO3)[C@H](OC(=O)c3ccc(C)cc3)[C@H]3[C@@H](OC(=O)c4ccc(C)cc4)[C@@H](C)C[C@]3(O)C1=O)C2(C)C | 1.4 | 0.92 | 25% | 1 | 30% | 1.3 | 789 µM (≈ 463 µg/mL) | 2 | 5 | 0.94 | 803 µM (≈ 471 µg/mL) | 1 | 1 | 853 µM (≈ 500 µg/mL) |
| C=C1CC[C@H]2[C@@H](/C=C(\C)C(=O)[C@@]3(O)C[C@H](C)[C@H](O)[C@@H]3[C@H]1OC(=O)/C=C/c1ccccc1)C2(C)C | 1.4 | 0.92 | 30% | 1 | 65% | 1.3 | 993 µM (≈ 461 µg/mL) | 2 | 3.93 | 0.93 | 1010 µM (≈ 470 µg/mL) | 1 | 1 | 1080 µM (≈ 500 µg/mL) |
| C=C1CC[C@H]2[C@@H](/C=C(\C)C(=O)[C@@]3(OC(C)=O)C[C@H](C)[C@H](OC(C)=O)[C@@H]3[C@H]1OC(C)=O)C2(C)C | 1.4 | 4 | 35% | 1 | 25% | 1.3 | 2100 µM (≈ 967 µg/mL) | 2 | 3.35 | 4 | 2100 µM (≈ 967 µg/mL) | 1 | 1 | 543 µM (≈ 250 µg/mL) |
| COc1ccc(C(=O)O[C@@H]2[C@@H]3[C@@H](OC(=O)c4ccc(OC)cc4)[C@]4(CC[C@H]5[C@@H](/C=C(\C)C(=O)[C@@]3(O)C[C@@H]2C)C5(C)C)CO4)cc1 | 1.4 | 0.95 | 80% | 1 | 10% | 1.3 | 776 µM (≈ 480 µg/mL) | 2 | 4.51 | 1.06 | 861 µM (≈ 533 µg/mL) | 1 | 1 | 809 µM (≈ 501 µg/mL) |
| C=C1CC[C@H]2[C@@H](/C=C(\C)C(=O)[C@@]3(O)C[C@H](C)[C@H](O)[C@@H]3[C@H]1O)C2(C)C | 1.4 | 1.01 | 30% | 1 | 40% | 1.3 | 1520 µM (≈ 510 µg/mL) | 2 | 1.48 | 0.98 | 1480 µM (≈ 494 µg/mL) | 1 | 1 | 1500 µM (≈ 502 µg/mL) |
| C/C1=C\[C@@H]2[C@H](CC[C@]3(CO3)[C@H](OC(=O)c3ccccc3)[C@H]3[C@@H](OC(=O)c4ccccc4)[C@@H](C)C[C@]3(OC(=O)c3ccccc3)C1=O)C2(C)C | 1.4 | 0.92 | 20% | 1 | 10% | 1.3 | 700 µM (≈ 464 µg/mL) | 2 | 5.99 | 0.86 | 654 µM (≈ 433 µg/mL) | 1 | 1 | 755 µM (≈ 500 µg/mL) |
| C=C1CC[C@H]2[C@@H](/C=C(\C)C(=O)[C@@]3(O)C[C@H](C)[C@H](O)[C@@H]3[C@H]1OC(=O)c1cccc(OC)c1)C2(C)C | 1.4 | 0.92 | 35% | 1 | 80% | 1.3 | 992 µM (≈ 465 µg/mL) | 2 | 3.42 | 1.05 | 1120 µM (≈ 526 µg/mL) | 1 | 1 | 1070 µM (≈ 500 µg/mL) |
| C=C1CC[C@H]2[C@@H](/C=C(\C)C(=O)[C@@]3(O)C[C@H](C)[C@H](O)[C@@H]3[C@H]1OC(=O)c1cccc(Br)c1)C2(C)C | 1.4 | 0.93 | 30% | 1 | 85% | 1.3 | 901 µM (≈ 466 µg/mL) | 2 | 3.11 | 0.91 | 884 µM (≈ 457 µg/mL) | 1 | 1 | 968 µM (≈ 501 µg/mL) |
| CCCC(=O)O[C@@H]1[C@@H]2[C@@H](OC(C)=O)[C@]3(CC[C@H]4[C@@H](/C=C(\C)C(=O)[C@@]2(OC(C)=O)C[C@@H]1C)C4(C)C)CO3 | 1.4 |  | 25% | 1 | 10% | 1.3 | 1000 µM (≈ 505 µg/mL) | 2 | 2.5 | 0.9 | 901 µM (≈ 455 µg/mL) | 1 | 1 | 992 µM (≈ 501 µg/mL) |
| C/C1=C\[C@@H]2[C@H](CC[C@]3(CO3)[C@H](O)[C@H]3[C@@H](O)[C@@H](C)C[C@]3(O)C1=O)C2(C)C | 1.4 | 4 | 85% | 1 | 30% | 1.3 | 2800 µM (≈ 981 µg/mL) | 2 | 1.91 | 4 | 2800 µM (≈ 981 µg/mL) | 1 | 1 | 714 µM (≈ 250 µg/mL) |
| CC(=O)O[C@@H]1[C@@H]2[C@@H](OC(C)=O)[C@]3(CC[C@H]4[C@@H](/C=C(\C)C(=O)[C@@]2(OC(C)=O)C[C@@H]1C)C4(C)C)CO3 | 1.4 | 0.98 | 75% | 1 | 20% | 1.3 | 519 µM (≈ 247 µg/mL) | 2 | 2.7 | 0.99 | 529 µM (≈ 252 µg/mL) | 1 | 1 | 525 µM (≈ 250 µg/mL) |
